In ChEMBL document CHEMBL4732199, “Potent and orally bioavailable CDK8 inhibitors: Design, synthesis, structure-activity relationship analysis and biological evaluation” (Eur J Med Chem, 2021):
Active and inactive are the calls of the source. The rule behind the calls is not given here.

What was measured:
[1] = target: Cyclin-Y/Cyclin-dependent kinase 16 (Homo sapiens) (UniProt Q00536+Q8ND76); assay: Inhibition of CDK16/Cyclin Y (unknown origin) at 1 uM; assay type: protein-complex assay
How it was run: (§1)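 Residual activity of each kinase with compound at 1 µM, measured in a contracted radioisotope-based kinase profiling assay and expressed as % kinase activity remaining.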

[2] = target: CDK2/Cyclin A2 (Homo sapiens) (UniProt P24941+P20248); assay: Inhibition of CDK2/cyclin-A (unknown origin) at 1 uM; assay type: protein-complex assay; how it was run: as §1
[3] = AUC in BALB/c mouse at 10 mg/kg, po measured up to 24 hrs by LC-MS/MS analysis; conditions: in vivo
[4] = Clearance in BALB/c mouse at 2 mg/kg, iv measured up to 24 hrs by LC-MS/MS analysis; conditions: in vivo
CDK9/cyclin T1 = CDK9/cyclin T1 (Homo sapiens, UniProt P50750); assay: Inhibition of CDK9/Cyclin T1 (unknown origin); assay type: protein-complex assay
How it was run: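 IC50 measured in a contracted radiometric kinase assay with ATP at the experimentally determined Km(ATP) of each kinase. Apparent Ki was derived by Cheng-Prusoff: Ki = IC50/(1+[ATP]/Km(ATP)).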

[5] = target: CDK3/Cyclin E (Homo sapiens) (UniProt P24864+Q00526); assay: Inhibition of CDK3/cyclin-E (unknown origin) at 1 uM; assay type: protein-complex assay; how it was run: as §1
[6] = target: CDK17/Cyclin-Y (Homo sapiens) (UniProt Q00537+Q8ND76); assay: Inhibition of CDK17/Cyclin Y (unknown origin) at 1 uM; assay type: protein-complex assay; how it was run: as §1
[7] = Tmax in BALB/c mouse at 10 mg/kg, po measured up to 24 hrs by LC-MS/MS analysis; conditions: in vivo
[8] = AUC in BALB/c mouse at 2 mg/kg, iv measured up to 24 hrs by LC-MS/MS analysis; conditions: in vivo
[9] = tested on: Glycogen synthase kinase-3 alpha (Homo sapiens), P49840 [UNDEFINED MUTATION]; assay: Inhibition of human GSKalpha S449A mutant (2 to 3nd residues) at 1 uM using YRRAAVPPSPSLSRHSSPHQS(p) EDEEE as substrate incubated for 40 mins in presence of [gamma-33P]-ATP by scintillation counting method relative to control
How it was run: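 Single-point screen of residual kinase activity (%) at 1 µM compound. Run as a contract radiometric [γ-33P]-ATP kinase assay, either the KinaseProfiler service or the HotSpot assay. ATP was set at the experimentally determined Km(ATP) of each kinase.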

[10] = target: CDK7/Cyclin H/MNAT1 (Homo sapiens) (UniProt P51946+P50613+P51948); assay: Inhibition of CDK7/cyclin H/MNAT1 (unknown origin) at 1 uM; assay type: protein-complex assay; how it was run: as §1
[11] = target: Cyclin-dependent kinase 5/CDK5 activator 1 (Homo sapiens) (UniProt Q00535+Q15078); assay: Inhibition of CDK5/p25 (unknown origin) at 1 uM; assay type: protein-complex assay; how it was run: as §1
[12] = Cmax in BALB/c mouse at 2 mg/kg, iv measured up to 24 hrs by LC-MS/MS analysis; conditions: in vivo
[13] = Volume of distribution at steady state in BALB/c mouse at 2 mg/kg, iv measured up to 24 hrs by LC-MS/MS analysis; conditions: in vivo, read-out: Vdss
[14] = Tmax in BALB/c mouse at 2 mg/kg, iv measured up to 24 hrs by LC-MS/MS analysis; conditions: in vivo

Chain of Cyclin-dependent kinase 5/CDK5 activator 1 (Homo sapiens) (Q00535 whole entry): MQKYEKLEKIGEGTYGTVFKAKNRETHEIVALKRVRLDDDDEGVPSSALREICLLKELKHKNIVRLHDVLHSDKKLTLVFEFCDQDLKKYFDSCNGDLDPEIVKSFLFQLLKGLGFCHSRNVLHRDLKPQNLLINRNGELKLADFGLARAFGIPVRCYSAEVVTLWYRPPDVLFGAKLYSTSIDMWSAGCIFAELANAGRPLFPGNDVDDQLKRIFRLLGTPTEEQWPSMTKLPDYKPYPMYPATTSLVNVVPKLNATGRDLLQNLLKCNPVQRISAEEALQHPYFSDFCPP
Chain of Cyclin-dependent kinase 5/CDK5 activator 1 (Homo sapiens) (Q15078 99-307 partner limits assumed): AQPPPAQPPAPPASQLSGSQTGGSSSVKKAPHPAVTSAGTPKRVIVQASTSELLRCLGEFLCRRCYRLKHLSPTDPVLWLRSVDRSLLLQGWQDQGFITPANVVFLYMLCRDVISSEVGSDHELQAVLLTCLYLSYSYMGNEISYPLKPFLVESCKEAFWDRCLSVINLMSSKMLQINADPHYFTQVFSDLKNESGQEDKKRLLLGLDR
Chain of CDK3/Cyclin E (Homo sapiens) (P24864 whole entry, looked up): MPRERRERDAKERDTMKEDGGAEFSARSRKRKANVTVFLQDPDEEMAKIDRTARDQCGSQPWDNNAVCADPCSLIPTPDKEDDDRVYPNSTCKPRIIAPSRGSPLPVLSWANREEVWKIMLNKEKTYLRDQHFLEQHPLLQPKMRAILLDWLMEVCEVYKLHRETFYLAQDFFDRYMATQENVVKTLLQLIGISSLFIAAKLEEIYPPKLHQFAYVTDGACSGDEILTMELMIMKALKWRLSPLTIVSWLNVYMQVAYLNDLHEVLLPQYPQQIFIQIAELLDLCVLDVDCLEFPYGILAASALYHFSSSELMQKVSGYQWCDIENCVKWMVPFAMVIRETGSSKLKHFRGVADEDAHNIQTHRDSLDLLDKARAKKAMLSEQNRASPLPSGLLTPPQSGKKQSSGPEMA
Chain of CDK3/Cyclin E (Homo sapiens) (Q00526 whole entry, looked up): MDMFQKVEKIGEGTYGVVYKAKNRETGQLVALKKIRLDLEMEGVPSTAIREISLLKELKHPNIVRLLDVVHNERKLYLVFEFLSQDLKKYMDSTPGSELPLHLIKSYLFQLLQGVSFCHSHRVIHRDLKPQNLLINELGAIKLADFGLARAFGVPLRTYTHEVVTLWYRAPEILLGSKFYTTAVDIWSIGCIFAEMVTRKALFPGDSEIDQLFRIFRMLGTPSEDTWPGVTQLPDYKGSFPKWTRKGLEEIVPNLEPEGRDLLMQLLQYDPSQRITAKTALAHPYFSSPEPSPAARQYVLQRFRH
Chain of CDK17/Cyclin-Y (Homo sapiens) (Q00537 whole entry): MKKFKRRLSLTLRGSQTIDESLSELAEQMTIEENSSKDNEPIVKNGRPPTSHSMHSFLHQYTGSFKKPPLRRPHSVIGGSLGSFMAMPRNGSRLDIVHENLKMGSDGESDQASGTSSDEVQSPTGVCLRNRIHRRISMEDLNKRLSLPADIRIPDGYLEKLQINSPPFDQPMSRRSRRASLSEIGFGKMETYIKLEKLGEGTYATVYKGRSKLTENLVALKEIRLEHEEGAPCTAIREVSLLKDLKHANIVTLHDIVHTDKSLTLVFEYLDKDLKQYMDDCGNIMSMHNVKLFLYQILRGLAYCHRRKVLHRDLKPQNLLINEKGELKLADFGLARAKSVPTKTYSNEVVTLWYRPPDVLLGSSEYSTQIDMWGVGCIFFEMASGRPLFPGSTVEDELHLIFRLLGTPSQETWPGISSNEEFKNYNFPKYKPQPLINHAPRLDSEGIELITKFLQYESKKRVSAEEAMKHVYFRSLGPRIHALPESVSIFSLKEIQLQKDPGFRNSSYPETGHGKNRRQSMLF
Chain of CDK17/Cyclin-Y (Homo sapiens) (Q8ND76 2-341 partner limits assumed): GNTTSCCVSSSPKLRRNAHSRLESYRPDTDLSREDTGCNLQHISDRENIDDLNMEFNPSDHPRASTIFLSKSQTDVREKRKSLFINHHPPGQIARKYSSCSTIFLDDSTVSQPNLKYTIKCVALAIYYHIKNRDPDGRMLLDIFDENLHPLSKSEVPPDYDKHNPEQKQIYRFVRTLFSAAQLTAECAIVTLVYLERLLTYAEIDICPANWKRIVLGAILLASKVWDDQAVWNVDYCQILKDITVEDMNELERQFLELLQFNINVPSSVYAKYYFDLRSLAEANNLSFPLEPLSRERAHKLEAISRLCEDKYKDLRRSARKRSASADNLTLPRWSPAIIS
Chain of CDK9/cyclin T1 (O60563 whole entry): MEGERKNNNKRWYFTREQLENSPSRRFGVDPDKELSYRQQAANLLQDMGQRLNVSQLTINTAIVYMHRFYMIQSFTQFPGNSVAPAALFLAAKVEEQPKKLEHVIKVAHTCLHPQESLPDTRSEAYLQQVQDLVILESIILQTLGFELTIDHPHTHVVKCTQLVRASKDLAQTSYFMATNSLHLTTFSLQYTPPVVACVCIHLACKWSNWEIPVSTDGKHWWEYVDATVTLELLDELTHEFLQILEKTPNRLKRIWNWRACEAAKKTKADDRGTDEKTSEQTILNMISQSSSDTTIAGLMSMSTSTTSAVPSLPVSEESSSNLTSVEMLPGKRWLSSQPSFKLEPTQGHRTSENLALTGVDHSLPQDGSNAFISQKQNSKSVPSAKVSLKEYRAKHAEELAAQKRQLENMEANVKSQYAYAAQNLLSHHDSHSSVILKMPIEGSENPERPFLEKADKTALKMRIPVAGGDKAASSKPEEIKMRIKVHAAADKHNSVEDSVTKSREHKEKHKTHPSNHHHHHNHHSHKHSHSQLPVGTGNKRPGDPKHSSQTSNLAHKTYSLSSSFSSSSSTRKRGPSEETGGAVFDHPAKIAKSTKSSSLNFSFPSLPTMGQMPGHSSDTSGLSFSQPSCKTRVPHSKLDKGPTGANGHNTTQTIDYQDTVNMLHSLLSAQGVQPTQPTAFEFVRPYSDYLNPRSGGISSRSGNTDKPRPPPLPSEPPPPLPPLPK
Chain of CDK9/cyclin T1 (P50750 whole entry): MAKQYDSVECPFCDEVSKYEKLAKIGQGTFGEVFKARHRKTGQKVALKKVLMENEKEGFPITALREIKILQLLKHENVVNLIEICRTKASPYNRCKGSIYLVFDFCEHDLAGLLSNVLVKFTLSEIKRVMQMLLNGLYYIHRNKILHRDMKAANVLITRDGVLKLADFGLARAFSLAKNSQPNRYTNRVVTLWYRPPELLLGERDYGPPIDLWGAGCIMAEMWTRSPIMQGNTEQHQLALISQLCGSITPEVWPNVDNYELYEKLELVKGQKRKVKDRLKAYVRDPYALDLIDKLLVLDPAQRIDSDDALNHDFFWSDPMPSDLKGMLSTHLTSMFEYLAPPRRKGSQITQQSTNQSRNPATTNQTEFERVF
Chain of Glycogen synthase kinase-3 alpha (Homo sapiens), P49840 [UNDEFINED MUTATION] (P49840 whole entry, looked up, stated change not applied): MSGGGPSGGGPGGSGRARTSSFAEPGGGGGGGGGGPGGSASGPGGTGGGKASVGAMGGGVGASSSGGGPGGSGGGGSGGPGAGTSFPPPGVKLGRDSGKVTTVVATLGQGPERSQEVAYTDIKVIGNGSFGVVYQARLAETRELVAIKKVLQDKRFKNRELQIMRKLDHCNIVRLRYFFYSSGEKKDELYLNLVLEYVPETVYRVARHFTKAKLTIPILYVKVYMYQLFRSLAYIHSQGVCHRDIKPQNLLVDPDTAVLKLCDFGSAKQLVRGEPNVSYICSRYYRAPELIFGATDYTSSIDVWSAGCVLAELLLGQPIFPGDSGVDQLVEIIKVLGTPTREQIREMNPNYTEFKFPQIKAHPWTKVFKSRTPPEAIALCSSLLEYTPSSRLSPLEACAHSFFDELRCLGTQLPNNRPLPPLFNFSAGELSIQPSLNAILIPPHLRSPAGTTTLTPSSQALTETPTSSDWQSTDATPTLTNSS

**Q.** For `O=C1NCCC12CCN(c1c(Cl)cncc1-c1cc3ccccc3o1)CC2`, which inhibition [1] is on record?
**A.** The inhibition was “inactive”.

**Q.** What about the inhibition [2] of the same compound?
**A.** Its inhibition is “inactive”.

**Q.** And the AUC at 24 h [3]?
**A.** The AUC at 24 h was 2.3 µM·h.

**Q.** And the clearance [4]?
**A.** Its clearance is 63 mL/min/kg.

**Q.** And the Ki (CDK9/cyclin T1)?
**A.** Its Ki is 1770 nM.

**Q.** And the inhibition [5]?
**A.** Its inhibition is “inactive”.

**Q.** And the inhibition [6]?
**A.** The inhibition was “inactive”.

**Q.** What about the Tmax [7] of the same compound?
**A.** The Tmax was 25.2 min.

**Q.** And the AUC at 24 h [8]?
**A.** The AUC at 24 h was 1.39 µM·h.

**Q.** What about the inhibition [9] of the same compound?
**A.** The inhibition was over 50%.

**Q.** What about the inhibition [10] of the same compound?
**A.** Its inhibition is “inactive”.

**Q.** What about the inhibition [11] of the same compound?
**A.** The inhibition was “inactive”.

**Q.** And the Cmax [12]?
**A.** The Cmax was 3.44 µM.

**Q.** And the Vd [13]?
**A.** The Vd was 1.99 L/kg.

**Q.** What about the Tmax [14] of the same compound?
**A.** Its Tmax is 2.4 min.
